Experimental data: ChEMBL document CHEMBL1142960, “Synthesis and structure-activity relationships for 2,4-dinitrobenzamide-5-mustards as prodrugs for the Escherichia coli nfsB nitroreductase in gene therapy” (J Med Chem, 2007)
In brackets after ≈: the same amount, converted by molar mass.

Legend:
WiDr [1] = assay: Antitumor activity against human 100% WiDr NTRneo tumor cells injected in CD1 nude mouse assessed as growth delay at 1000 umol/kg, ip in DMSO; assay type: functional
Procedure, shortened: (§1)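 WiDr-NTRneo tumours (100% NTR+ve, or 1:9 NTR+ve:NTR-ve mixtures) in CD-1 nude mice, given a single i.p. dose at MTD. Read-out is median growth delay to 15 mm mean diameter, plus tumours not palpable 100 days after treatment. Aziridine given at 200 µmol/kg as positive control in every experiment.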

V79 [2] = assay: Antiproliferative activity against chinese hamster wild-type V79 NTR-ve cells after 18 hrs; assay type: functional, cell-based; conditions: Cricetulus griseus, V79, 18 h
EMT6 [3] = assay: Antiproliferative activity against mouse wild type EMT6 NTR-ve cells after 18 hrs; assay type: functional, cell-based; conditions: EMT6, 18 h
V79 [4] = assay: Clonogenic survival ratio of 3% V79 NTRpuro cells to 97% V79 NTRoua cells in co-culture; assay type: functional, Cricetulus griseus
Procedure, shortened: (§2)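 Multicellular layer cocultures of 3% V79-NTRpuro activators and 97% V79oua NTR-ve targets (ouabain-resistant), exposed to prodrug for 5 h. MCLs were then trypsin-dissociated and plated in ouabain or puromycin selective media for clonogenic survival. C10 (10% survival) interpolated for activators and targets; AC/TC ratio derived. Mean with SEM or range over independent experiments.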

V79 [5] = assay: Clonogenic survival of V79 NTRoua cells after 5 hrs by MCL assay; assay type: functional, Cricetulus griseus
[6] = Partition coefficient at pH 7.4 by shake-flask method; assay type: physicochemical; conditions: octanol/water
Procedure, shortened: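 Octanol-water partition coefficient by shake-flask at pH 7.4, reported with SEM.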

V79 [7] = assay: Antiproliferative activity against chinese hamster V79 NTRpuro cells after 18 hrs; assay type: functional, cell-based; conditions: Cricetulus griseus, V79, 18 h
EMT6 [8] = assay: Selectivity ratio of IC50 for EMT6 NTR-ve cells to IC50 forEMT6 NTRpuro cells; assay type: functional, Mus musculus
[9] = Toxicity in ip dosed CD1 nude mouse in DMSO; assay type: organism-based; conditions: in vivo
Procedure, shortened: (§3)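 Maximum tolerated dose (MTD) determined in CD-1 nude mice after a single i.p. injection of prodrug, given in the vehicle named in each line.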

V79 [10] = assay: Clonogenic survival of 97% V79 NTRoua cells in co-cultures with 3% V79 NTRpuro cells after 5 hrs by MCL assay; assay type: functional, Cricetulus griseus; procedure, shortened: as §2
WiDr [11] = assay: Antiproliferative activity against human wild type WiDr NTR-ve cells after 18 hrs; assay type: functional, cell-based
V79 [12] = assay: Clonogenic survival of 3% V79 NTRpuro cells in co-cultures with 97% V79 NTRoua after 5 hrs by MCL assay; assay type: functional, Cricetulus griseus; procedure, shortened: as §2
[13] = Selectivity ratio of IC50 for Skov3 NTR-ve cells to IC50 for Skov3 NTRneo cells; assay type: functional, Homo sapiens
V79 [14] = assay: Selectivity ratio of IC50 for V79 NTR-ve cells to IC50 for V79 NTRpuro cells; assay type: functional, Cricetulus griseus
[15] = Antiproliferative activity against human wild type Skov3 NTR-ve cells after 18 hrs; assay type: functional, cell-based
WiDr [16] = assay: Antiproliferative activity against human WiDr NTRneo cells after 18 hrs; assay type: functional, cell-based
WiDr [17] = assay: Antitumor activity against mixed human 10% WiDr NTRneo/ 90% WiDr tumor cells injected in CD1 nude mouse assessed as growth delay at 1000 umol/kg, ip in DMSO; assay type: functional; procedure, shortened: as §1
EMT6 [18] = assay: Antiproliferative activity against mouse EMT6 NTRpuro cells after 18 hrs; assay type: functional, cell-based; conditions: EMT6, 18 h
[19] = Antiproliferative activity against human Skov3 NTRneo cells after 18 hrs; assay type: functional, cell-based; conditions: SK-OV-3, 18 h
WiDr [20] = assay: Selectivity ratio of IC50 for WiDr NTR-ve cells to IC50 for WiDr NTRneo cells; assay type: functional, Homo sapiens
EMT6 [21] = assay: Antitumor activity against mixed mouse EMT6/EMT6 NTRpuro cells injected in CD1 nude mouse assessed as cell kill at 1000 umol/kg, ip in DMSO after 18 hrs; assay type: functional
EMT6 [22] = assay: Antitumor activity against mixed mouse EMT6/EMT6 NTRpuro cells injected in CD1 nude mouse assessed as cell kill at 1780 umol/kg, ip in DMSO after 18 hrs; assay type: functional
WiDr [23] = assay: Antitumor activity against human 100% WiDr NTRneo tumor cells injected in CD1 nude mouse assessed as growth delay at 1780 umol/kg, ip in DMSO; assay type: functional; procedure, shortened: as §1
[24] = Stability in alpha MEM at 37 degC after 24 hrs; assay type: physicochemical; conditions: read-out: Stability
Procedure, shortened: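 Percent parent compound remaining, by HPLC, after holding in α-MEM with 5% fetal calf serum at 37 °C for 24 h.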

WiDr [25] = assay: Antitumor activity against mixed human 10% WiDr NTRneo/ 90% WiDr tumor cells injected in CD1 nude mouse assessed as growth delay at 1780 umol/kg, ip in DMSO; assay type: functional; procedure, shortened: as §1
[26] = Solubility in alpha MEM; assay type: physicochemical
Procedure, shortened: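 Solubility (mM) in α-MEM with 5% fetal calf serum at ambient temperature, measured by HPLC.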

[27] = Toxicity in ip dosed CD1 nude mouse in DMSO/PEG; assay type: organism-based; conditions: in vivo; procedure, shortened: as §3
EMT6 [28] = assay: Antitumor activity against mixed mouse EMT6/EMT6 NTRpuro cells injected in CD1 nude mouse assessed as cell kill at 133 umol/kg, ip in DMSO/PEG after 18 hrs; assay type: functional
WiDr [29] = assay: Antitumor activity against mixed human 10% WiDr NTRneo/ 90% WiDr tumor cells injected in CD1 nude mouse assessed as growth delay at 750 umol/kg, ip in DMSO; assay type: functional; procedure, shortened: as §1
WiDr [30] = assay: Antitumor activity against human 100% WiDr NTRneo tumor cells injected in CD1 nude mouse assessed as growth delay at 133 umol/kg, ip in DMSO/PEG; assay type: functional; procedure, shortened: as §1

CS(=O)(=O)OCCN(CCCl)c1cc(C(N)=O)c([N+](=O)[O-])cc1[N+](=O)[O-]
Activity (WiDr [1]): >80 days
IC50 (V79 [2]): 504 µM
IC50 (EMT6 [3]): 211 µM
Ratio (V79 [4]): 0.16
Activity (V79 [5]): >1000 µM
logD [6]: 0.42
IC50 (V79 [7]): 0.55 µM
Ratio IC50 (EMT6 [8]): 942
MTD [9]: 1000 µmol/kg
Activity (V79 [10]): 33 µM
IC50 (WiDr [11]): 246 µM
Activity (V79 [12]): 5.3 µM
Ratio IC50 [13]: 697
Ratio IC50 (V79 [14]): 1060
IC50 [15]: 522 µM
IC50 (WiDr [16]): 0.7 µM
Activity (WiDr [17]): 38 days
IC50 (EMT6 [18]): 0.3 µM
IC50 [19]: 0.78 µM
Ratio IC50 (WiDr [20]): 442
LCK (EMT6 [21]): >3.82

CS(=O)(=O)OCCN(CCBr)c1cc(C(N)=O)c([N+](=O)[O-])cc1[N+](=O)[O-]
IC50 (V79 [2]): 133 µM
IC50 (EMT6 [3]): 76 µM
Ratio (V79 [4]): 0.2
Activity (V79 [5]): >250 µM
logD [6]: 0.49
IC50 (V79 [7]): 0.11 µM
LCK (EMT6 [22]): >3.61
Activity (WiDr [23]): >82 days
remaining at 24 h [24]: 71%
Ratio IC50 (EMT6 [8]): 1510
MTD [9]: 1780 µmol/kg
Activity (V79 [10]): 10 µM
IC50 (WiDr [11]): 80 µM
Activity (V79 [12]): 2 µM
Ratio IC50 [13]: 715
Ratio IC50 (V79 [14]): 1260
IC50 [15]: 135 µM
IC50 (WiDr [16]): 0.22 µM
Activity (WiDr [25]): 26 days
solubility [26]: 230 µM (≈ 105 µg/mL)
IC50 (EMT6 [18]): 0.05 µM
IC50 [19]: 0.19 µM
Ratio IC50 (WiDr [20]): 387

CS(=O)(=O)c1cc([N+](=O)[O-])c(C(N)=O)cc1N(CCBr)CCBr
MTD [27]: 133 µmol/kg
IC50 (V79 [2]): 80 µM
IC50 (EMT6 [3]): 39 µM
Activity (V79 [5]): >100 µM
logD [6]: 1.02
IC50 (V79 [7]): 0.16 µM
remaining at 24 h [24]: 63%
Ratio IC50 (EMT6 [8]): 490
MTD [9]: 750 µmol/kg
Activity (V79 [10]): 16 µM
IC50 (WiDr [11]): 37 µM
LCK (EMT6 [28]): 2.24
Activity (V79 [12]): 5.5 µM
Ratio IC50 [13]: 265
Ratio IC50 (V79 [14]): 508
IC50 [15]: 86 µM
IC50 (WiDr [16]): 0.58 µM
Activity (WiDr [29]): 36 days
solubility [26]: 70 µM (≈ 33.1 µg/mL)
IC50 (EMT6 [18]): 0.09 µM
Activity (WiDr [30]): >83 days
IC50 [19]: 0.4 µM
Ratio IC50 (WiDr [20]): 74
